Results from ChEMBL document CHEMBL1135174, “The synthesis and structure-activity relationships of 4-aryl-3-aminoquinolin-2-ones: a new class of calcium-dependent, large conductance, potassium (maxi-K) channel openers targeted for post-stroke neuroprotection” (Bioorg Med Chem Lett, 2002).
One block for each molecule: values may come before it.

Tests used:
Xenopus laevis = organism: Xenopus laevis; assay: Tested for the effect on maxi-K-mediated outward current (mSlo) in Xenopus laevis oocytes at 20 uM; type: functional, frog
In short: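 Two-electrode voltage clamp was run on Xenopus laevis oocytes expressing cloned mSlo maxi-K channels. A single drug concentration was tested in at least five oocytes against iberiotoxin-sensitive outward K+ current. Output is the average percentage change in current relative to the drug-free control (100%).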

[1] = Compound was evaluated for Tmax in brain after intravenous administration in male rats; type: ADME, organism-based; conditions: rat
In short: (§1)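 Male rats got an iv bolus of 4.7 mg/kg, N=3 at each time point. Whole brain and plasma were sampled through 24 h. AUC (ng-h/mL plasma, ng-h/g brain) was calculated by the trapezoidal rule over 0–24 h. Brain/plasma ratio was taken from the AUC values. Cmax, Tmax and elimination half-lives were derived for brain and plasma.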

[2] = Tested for concentration in brain after 0.25 hrs of intravenous administration (5 mg/kg) to male rats; type: ADME, organism-based; conditions: rat
In short: (§2)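 Male rats got a single iv bolus of 5 mg/kg. Plasma and whole brain were sampled at 0.25 h and 2 h. Plasma is in ng/mL and brain in ng/g wet weight, each the mean of three animals ± standard deviation. Brain detection limit was 50 ng/g. Brain/plasma ratio was computed at each time point.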

[3] = Tested for plasma concentration in the after 2 hrs of intravenous administration (5 mg/kg) to male rats; type: ADME, organism-based; conditions: rat; in short: as §2
[4] = Ratio of the AUC values of brain and plasma after intravenous administration (4.7 mg/kg) to male rats was evaluated; type: ADME, organism-based; conditions: rat; in short: as §1
[5] = Ratio in brain and plasma after 2 hrs of intravenous administration (5 mg/kg) to male rats was evaluated; type: ADME, organism-based; conditions: rat; in short: as §2
[6] = Half-life in brain after intravenous administration (4.7 mg/kg) to male rats; type: ADME, organism-based; conditions: rat; in short: as §1
[7] = Ratio in brain and plasma after 0.25 hrs of intravenous administration (5 mg/kg) to male rats was evaluated; type: ADME, organism-based; conditions: rat; in short: as §2
[8] = Half-life in plasma after intravenous administration (4.7 mg/kg) to male rats; type: ADME, organism-based; conditions: rat; in short: as §1
Rattus norvegicus = assay: (§3) Tested for concentration in brain after intravenous administration (4.7 mg/kg) to male rats; type: ADME, organism-based; conditions: in vivo; in short: as §1
[9] = Tested for plasma concentration after intravenous administration (4.7 mg/kg) to male rats; type: ADME, organism-based; conditions: rat; in short: as §1
[10] = Tested for plasma concentration in the after 0.25 hrs of intravenous administration (5 mg/kg) to male rats; type: ADME, organism-based; conditions: rat; in short: as §2
[11] = Tested for concentration in brain after 2 hrs of intravenous administration (5 mg/kg) to male rats; type: ADME, organism-based; conditions: rat; in short: as §2
[12] = as §3; type: ADME, organism-based; set-up: dose 4.7 mg/kg, route intravenous; conditions: rat; in short: as §1
[13] = Tested for ratio in brain and plasma after 2 hrs of intravenous administration (5 mg/kg) to male rats; type: ADME, organism-based; conditions: rat; in short: as §2
[14] = Tested for plasma concentration after 0.25 hrs of intravenous administration (5 mg/kg) to male rats; type: ADME, organism-based; conditions: rat; in short: as §2
[15] = Tested for plasma concentration after 2 hrs of intravenous administration (5 mg/kg) to male rats; type: ADME, organism-based; conditions: rat; in short: as §2
[16] = Tested for ratio in brain and plasma after 0.25 hrs of intravenous administration (5 mg/kg) to male rats; type: ADME, organism-based; conditions: rat; in short: as §2

SMILES: Nc1c(O)nc2cccc(C(F)(F)F)c2c1-c1cc(Cl)ccc1O
- Increase (Xenopus laevis): 191%

- Tmax [1]: 4.8 min
- concentration at 0.25 h [2]: 1310 ng/g
- concentration at 2 h [3]: 281 ng/mL
- Kp [4]: 7.1
- Kp at 2 h [5]: 5.3
- half-life [6]: 8.1 h
- Kp at 0.25 h [7]: 1.6
- half-life [8]: 7.6 h
- AUC (Rattus norvegicus): 19300 ng·h/g
- AUC [9]: 2700 ng·h/mL
- concentration at 0.25 h [10]: 802 ng/mL
- concentration at 2 h [11]: 1490 ng/g
- Cmax [12]: 1990 ng/g
SMILES: Nc1c(O)nc2ccc(C(F)(F)F)cc2c1-c1cc(Cl)ccc1O
- Increase (Xenopus laevis): 186%

SMILES: O=S(=O)(Nc1c(O)nc2cc(C(F)(F)F)ccc2c1-c1cc(Cl)ccc1O)C(F)(F)F
- Increase (Xenopus laevis): 213%

SMILES: CC(=O)Nc1c(O)nc2ccc(C(F)(F)F)cc2c1-c1cc(Cl)ccc1O
- Increase (Xenopus laevis): 120%

SMILES: CS(=O)(=O)Nc1c(O)nc2ccc(C(F)(F)F)cc2c1-c1cc(Cl)ccc1O
- Increase (Xenopus laevis): 164%

SMILES: O=c1[nH]c2cc(C(F)(F)F)ccc2n1-c1cc(Cl)ccc1O
- Increase (Xenopus laevis): 132%

SMILES: Nc1c(O)nc2ccccc2c1-c1cc(Cl)ccc1O
- Increase (Xenopus laevis): 114%

SMILES: Nc1c(O)nc2ccc(Cl)cc2c1-c1cc(Cl)ccc1O
- Increase (Xenopus laevis): 157%

- concentration at 0.25 h [2]: < 50 ng/g
- concentration at 2 h [3]: 125 ng/mL
- concentration at 0.25 h [10]: 1230 ng/mL
- concentration at 2 h [11]: < 50 ng/g
SMILES: O=S(=O)(Nc1c(O)nc2ccc(C(F)(F)F)cc2c1-c1cc(Cl)ccc1O)C(F)(F)F
- Increase (Xenopus laevis): 343%

- Kp at 2 h [13]: 4.4
- concentration at 0.25 h [2]: 1470 ng/g
- concentration at 0.25 h [14]: 1170 ng/mL
- concentration at 2 h [15]: 339 ng/mL
- concentration at 2 h [11]: 1480 ng/g
- Kp at 0.25 h [16]: 1.3
SMILES: Nc1c(O)nc2cc(C(F)(F)F)ccc2c1-c1cc(Cl)ccc1O
- Increase (Xenopus laevis): 159%

SMILES: Nc1c(O)nc2ccc(C(F)(F)F)cc2c1-c1ccccc1
- Increase (Xenopus laevis): 111%

SMILES: Nc1c(O)nc2ccc(C(F)(F)F)cc2c1-c1ccccc1O
- Increase (Xenopus laevis): 137%

SMILES: COc1ccc(Cl)cc1-c1c(N)c(O)nc2ccccc12
- Increase (Xenopus laevis): 108%

SMILES: Nc1c(O)nc2c(C(F)(F)F)cccc2c1-c1cc(Cl)ccc1O
- Increase (Xenopus laevis): 112%
